From PubChem
Compounds with a hit are over-represented: about 2.4% of the library has one in this group of screens.
Calb FLC – affects C. albicans growth with fluconazole; growth inhibition, % (no concentration beside the values); C. albicans CaCi-2 (fluconazole-resistant clinical isolate) + fluconazole, Alamar Blue growth, 48 h; actives 0.57% (n = 300,000);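 active means growth inhibition above about 58% in most replicates, limit read from the data, passing the limit was not always enough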;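 further: all wells also contain fluconazole at 8 µg/ml as a sub-toxic cotreatment; 0% = median of DMSO wells and 100% = median of geldanamycin control wells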
SR-BI uptake up – activators of SR-BI mediated HDL lipid uptake; activation, % at 12.5 µM; CHO ldlA[mSR-BI] cells, DiI-HDL uptake fluorescence, 3 h; 100 = double the neutral-control signal; AID 504775; actives 0.096% (n = 320,000);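 active means mean replicate activation of at least 60% and every replicate at or above 60%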;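 further: 0% = median plate neutral-control signal and 100% = twice that signal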
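Assay system: LDL receptor-deficient CHO ldlA cells overexpressing murine SR-BI / Medium: BSA-supplemented, HEPES-buffered Ham's F12, pH 7.4 / Probe or stimulus: DiI-labelled HDL at 10 µg/mL final / Timing: compound with DiI-HDL co-incubation, 3 h at 37 °C / Technique: bottom-read cell fluorescence after medium removal, ex 550/em 595 nm / Measure: HDL uptake via cellular fluorescence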
Insulin prom up – MIN6 insulin promoter up-regulation; MIN6 insulin promoter-GFP reporter, high-content imaging; hits give high values; z-score at 5 µM; actives 0.3% (n = 190,000); AID 1625;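 active means z-score above 3 at 5 µM with at least 500 cells counted in the well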
MIN6 prolif – MIN6 beta-cell proliferation induction; MIN6 cells proliferation, ATPlite luminescence, 48 h; cells starved in 0.2% serum; 100% = growth in 10% serum; proliferation, % at 10 µM; actives 0.29% (n = 330,000);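 active means compounds whose signal lies at least 3.5 SD above the mean of all wells on their plate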;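 further: 0% = DMSO-treated cells in low-serum medium and 100% = 10% serum control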
SR-BI HDL uptake – mouse SR-BI HDL lipid transfer inhibition; Q61009; ldlA[mSR-BI] CHO cells, DiI-HDL uptake fluorescence, 3 h; inhibition, % at 12.5 µM; actives 0.96% (n = 320,000);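 active means mean replicate inhibition of at least 70% and a set share of replicates each scoring 70 or more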;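 further: 0% = median of neutral control wells and 100% = median of positive control wells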
m5-HT2A agonist – activates the mouse 5-HT2A serotonin receptor. P35363. CHO-K1 mHTR2A beta-arrestin complementation, luminescence; percent of 30 µM serotonin response. activation, % at 7.6 µM. actives 0.66% (n = 360,000);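 active means activation above a run cutoff, the mean activation of all tested compounds plus 3 SD, cut at about 14% in these data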;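 further: 0% = plate median of compound wells and 100% = 30 µM serotonin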
Target sequence (P35363 whole entry, looked up): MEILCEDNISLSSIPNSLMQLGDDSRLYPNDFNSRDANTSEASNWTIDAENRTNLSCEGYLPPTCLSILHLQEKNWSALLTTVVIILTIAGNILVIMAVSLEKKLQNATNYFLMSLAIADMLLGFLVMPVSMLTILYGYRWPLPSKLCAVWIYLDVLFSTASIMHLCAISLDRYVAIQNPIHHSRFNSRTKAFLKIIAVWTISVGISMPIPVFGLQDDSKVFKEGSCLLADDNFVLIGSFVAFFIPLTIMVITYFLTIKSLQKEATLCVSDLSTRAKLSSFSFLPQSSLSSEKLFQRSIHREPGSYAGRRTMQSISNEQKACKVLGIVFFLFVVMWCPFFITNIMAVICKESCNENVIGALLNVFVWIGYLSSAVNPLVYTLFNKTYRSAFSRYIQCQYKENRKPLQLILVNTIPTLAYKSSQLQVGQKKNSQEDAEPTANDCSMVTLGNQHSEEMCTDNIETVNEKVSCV
The depositor's hits bear a star.

For COc1ccc(C)cc1S(=O)(=O)NCCN1CCOCC1 the results were Calb FLC -4, SR-BI uptake up -74, MIN6 prolif -3, SR-BI HDL uptake 74* and m5-HT2A agonist -5.
COCOc1cc(O)c(C(=O)/C=C/c2ccccc2)c(OCOC)c1 was read as Calb FLC 2, SR-BI uptake up -36, MIN6 prolif -6, SR-BI HDL uptake 36 and m5-HT2A agonist -2.
CN1CCc2c(sc(NC(=O)c3cc4cc([N+](=O)[O-])ccc4s3)c2C(N)=O)C1 was read as Calb FLC 97* and Insulin prom up inconclusive.
For Cc1ccccc1-c1nnc(SCC(=O)N(C)c2c(N)n(Cc3ccccc3)c(=O)[nH]c2=O)n1C the results were Calb FLC 5, SR-BI uptake up 26, MIN6 prolif -1, SR-BI HDL uptake -26 and m5-HT2A agonist -7.
Cc1ccc(C)c(N2CCN(C(=S)Nc3ccc4nc(N5CCOCC5)cc(C)c4c3)CC2)c1 was read as Calb FLC -8, SR-BI uptake up -87, Insulin prom up 0.83, MIN6 prolif -5, SR-BI HDL uptake 87* and m5-HT2A agonist -3.
For CC(=O)c1ccc(NC(=O)Nc2cccc3ccccc23)cc1 the results were Calb FLC 81*, SR-BI uptake up -14, MIN6 prolif -1, SR-BI HDL uptake 14 and m5-HT2A agonist 1.
`COC1OCC(O)C(NC(=O)N(C)N=O)C1O` (configuration not stated) gave m5-HT2A agonist 1.
COc1ccc(-c2sc3ccc(OC)cc3c2C#Cc2cncn2C)cc1 was read as SR-BI uptake up -72, MIN6 prolif -6, SR-BI HDL uptake inconclusive and m5-HT2A agonist 0.
Screening CCOc1ccc(C(=O)CCc2nc3ccccc3s2)cc1 returned Calb FLC 17, SR-BI uptake up 9, Insulin prom up -0.07, MIN6 prolif -3, SR-BI HDL uptake -9 and m5-HT2A agonist 21*.
C[C@@H]1CN([C@H](C)CO)C(=O)CCCn2nncc2CO[C@H]1CN(C)Cc1ccccc1 was read as m5-HT2A agonist 2.
N#Cc1ccc(OCC(=O)N2CCN(c3ccc(C(F)(F)F)cn3)CC2)cc1 was read as SR-BI uptake up -7, MIN6 prolif -3, SR-BI HDL uptake 7 and m5-HT2A agonist -4.
Screening CCN(CC)c1nc(-c2ccccn2)nc(-c2ccccc2)c1C#N returned Calb FLC 103*, SR-BI uptake up -10, Insulin prom up -4.3, MIN6 prolif -5, SR-BI HDL uptake 10 and m5-HT2A agonist -4.
For CCc1nc2c(OCC(=O)C(C)(C)C)cccn2c1N(C)C(=O)COc1ccccc1 the results were m5-HT2A agonist 2.
Screening CCOC(=O)CN1C(=O)C(CC)Oc2ccccc21 (configuration not stated) returned Calb FLC 38, SR-BI uptake up -2, Insulin prom up -1.1, MIN6 prolif -1, SR-BI HDL uptake 2 and m5-HT2A agonist 5.
`O=C(NNC(=O)c1ccccc1OCc1ccc(F)cc1)c1ccccc1O` gave Calb FLC -35, SR-BI uptake up -125, MIN6 prolif -7, SR-BI HDL uptake 125* and m5-HT2A agonist 0.
`CCOc1cc(C(N)=O)cc(Cl)c1OCc1ccccc1` gave Calb FLC 112*, SR-BI uptake up -27, Insulin prom up 0.88, MIN6 prolif 0, SR-BI HDL uptake 27 and m5-HT2A agonist -2.
`CCN(CC)C(=O)c1cccc(NC(=O)c2cc(-c3ccccn3)nc3ccccc23)c1` gave SR-BI uptake up -75, MIN6 prolif -3, SR-BI HDL uptake 75* and m5-HT2A agonist 4.
`COc1ccc(/C=N/Nc2cc(C)nc(-n3nc(C)cc3C)n2)c(OC)c1` gave Calb FLC 16, SR-BI uptake up -79, MIN6 prolif -6, SR-BI HDL uptake 79* and m5-HT2A agonist -11.
COc1cc2c(cc1OC)-c1nncn1C(C)(C)C2 was read as Calb FLC -4, SR-BI uptake up 10, Insulin prom up 3.8*, MIN6 prolif -1, SR-BI HDL uptake -10 and m5-HT2A agonist -2.
`CCOC(=O)c1c(-c2ccc(-c3ccccc3)cc2)csc1NC(=O)c1cccc(N2C(=O)CCC2=O)c1` gave Calb FLC 7, SR-BI uptake up -72, Insulin prom up 0.26, MIN6 prolif -1, SR-BI HDL uptake 72* and m5-HT2A agonist -1.
CC(C)(C)OC(=O)C[C@H]1C/C=C\C[C@H](CC(=O)N[C@H](CO)Cc2ccccc2)C(=O)N[C@@H](Cc2ccccc2)COC1=O was read as SR-BI uptake up -60, MIN6 prolif -1, SR-BI HDL uptake 60 and m5-HT2A agonist 8.
For O=[N+]([O-])c1cc(Cl)cc(/C=N/NC(=S)Nc2ccc(S(=O)(=O)N3CCOCC3)cc2)c1O the results were Calb FLC 109*, Insulin prom up -0.83, MIN6 prolif -5 and m5-HT2A agonist -6.
`Cc1ccc(C(=O)N/N=C/c2cc(Br)ccc2O)cn1` gave Calb FLC 39, SR-BI uptake up -75, MIN6 prolif -3, SR-BI HDL uptake 75* and m5-HT2A agonist -3.
COc1ccccc1C1=NN(C(=O)c2ccccc2)C(c2ccc(Br)cc2)C1 (configuration not stated) was read as Calb FLC 7, SR-BI uptake up -28, MIN6 prolif -2, SR-BI HDL uptake 28 and m5-HT2A agonist -4.
`O=C1C([N+](=O)[O-])=C(O)c2cccc3cccc1c23` gave Calb FLC -7.
Screening Cc1ccc(NC(=O)COc2cccc3c2OC(C)(C)C3)c(O)c1 returned SR-BI uptake up -25, MIN6 prolif 4, SR-BI HDL uptake 25 and m5-HT2A agonist -7.
Screening O=C(Nc1ccc(Cl)cc1)N1CCN(c2ccccc2)CC1 returned Calb FLC 2, SR-BI uptake up -13, Insulin prom up 0.29, MIN6 prolif 1, SR-BI HDL uptake 13 and m5-HT2A agonist -1.
O=[N+]([O-])c1cc(Cc2ccccc2)cc(C=Nc2ccc(N3CCOCC3)cc2)c1O was read as Calb FLC -8, SR-BI uptake up 16, Insulin prom up -0.15, SR-BI HDL uptake -16 and m5-HT2A agonist 2.
For CCCOc1c(Br)cc(C(=O)OCc2cc(=O)n3ccsc3n2)cc1OC the results were SR-BI uptake up -10, SR-BI HDL uptake 10 and m5-HT2A agonist 2.
CCN(CC)C(=O)c1[nH]cnc1C(=O)NCc1ccccc1 was read as SR-BI uptake up -4, MIN6 prolif 1, SR-BI HDL uptake 4 and m5-HT2A agonist 6.
Screening O=C(CCC(=O)NCCCc1ccccc1)NCCCc1ccccc1 returned Calb FLC 3, SR-BI uptake up 62*, Insulin prom up 1.2, MIN6 prolif -2, SR-BI HDL uptake -62 and m5-HT2A agonist -4.
